Results on 19 molecules are retold here after PubChem BioAssay.

Active and inactive are the calls of the source.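 The calls were made as follows, unless noted: active = viability at or below 10% of carrier control in both of two separate runs; inconclusive = viability at or below 10% in only one of the two runs; inactive = the rest.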

Assay [1] can be described thus: reduced viability of SK-BR-3 breast cancer cells – cell-based, 24 h, human, pilot screen (AID 572).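 Also: compound exposure lasted between 18 and 24 h rather than exactly 24 h; 100% = carrier-treated control wells.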 The note with it: SK-BR-3 viability, CellTiter-Glo luminescence, at 10 µM, stronger effect = lower value.
A short description of assay [2]: HUVEC growth inhibition – cell-based, human, primary screen (AID 575;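 active = viability at or below 30% in both replicate assays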;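 also: 100% = median of untreated cell wells with 0.1% DMSO on each plate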). The note with it: HUVEC proliferation, CellTiter-Glo luminescence, 72 h; at 10 µM; stronger effect = lower value. The method, boiled down:
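system = HUVEC primary cells | amount = 1250 cells/well | buffer or medium = supplemented EBM, 2% fetal bovine serum | dosing = single-point 10 µM, DMSO 0.1% final | times = 72 h compound incubation | detection = CTG luminescence | read-out = % viability relative to median vehicle-well signal on each plate | control set = vehicle and MePR control wells | format = collagen-coated 384-well format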

Assay [3] in a line: MRP1 drug-resistance reversers in H69AR cells – cell-based, doxorubicin co-treatment, pilot screen (AID 601;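 active = viability loss from added drug above about 55%, and viability with drug at most 40%, in both replicates, limit read from the data, passing the limit was not always enough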). The conditions noted are these: CellTiter-Glo, 72 h, at 10 µM; for differential viability (reversal): stronger effect = higher value.
Assay [4] in a line: yeast transport mutant growth inhibition pilot in 384-well plates, post-Golgi transport modulator project (AID 636; in the data active = inhibition above about 31%). The note with it: absorbance 615 nm, about 18 h, stronger effect = higher value.
Assay [5] can be described thus: growth suppression of yeast trafficking mutant, preliminary HTS, modulators of trafficking downstream of Golgi apparatus project, 1536-format plate, OD 615 nm (AID 637; in the data active = inhibition above about 30%). The conditions noted are these: yeast transport mutant growth, absorbance 615 nm, 18 h; stronger effect = higher value.
Where [6] appears, read: H69AR cells + 2 uM doxorubicin, measured here: viability with 2 uM doxorubicin, stronger effect = lower value.
The mark [7] stands for this setting: H69AR cells, compound alone cytotoxicity.

Take `CC(C)CCn1c(SCC#N)nc2c(sc3ccccc32)c1=O`: the viability in assay [1] is 102% (inactive); in assay [2], 41.2% (inactive); in assay [3] (setting [6]), 53.6%; in assay [3] (setting [7]) it was 55.8%. The differential viability (reversal) in assay [3] (H69AR cells + 2 uM doxorubicin) is 2.2% (inactive). Also, the inhibition was -2.24% (inactive) in assay [4] and -7.14% (inactive) in assay [5].

Take `COc1ccc(CSCCN)cc1Cl`: the viability in assay [1] is 113% (inactive); in assay [2], 105% (inactive); in assay [3] (setting [6]) it was 57.5%; in assay [3] (setting [7]) it was 39.2%. The differential viability (reversal) in assay [3] (H69AR cells + 2 uM doxorubicin) is -18.3% (inactive). The inhibition was -7.33% (inactive) in assay [4] and -2% (inactive) in assay [5].

As for `O=C(c1cc2nc(-c3ccco3)cc(C(F)(F)F)n2n1)N1CCN(c2ccccn2)CC1`, the viability was 101% (inactive) in assay [1], 66.5% (inactive) in assay [2], 66.1% in assay [3] (setting [6]) and 54.3% in assay [3] (setting [7]). Besides, the differential viability (reversal) in assay [3] (H69AR cells + 2 uM doxorubicin) was -11.9% (inactive). Further, the inhibition in assay [4] was -3.2% (inactive); in assay [5], 0.18% (inactive).

For the molecule `COc1cc(C2Nc3cccc4cccc(c34)N2)cc(OC)c1O`, the viability was 92.5% (inactive) in assay [1], 57.5% (inactive) in assay [2], 70% in assay [3] (setting [6]) and 55.2% in assay [3] (setting [7]). Also, in assay [3] (H69AR cells + 2 uM doxorubicin), the differential viability (reversal) is -14.8% (inactive). Besides, the inhibition in assay [4] is -0.92% (inactive); in assay [5], -4.76% (inactive).

Regarding `O=C(Nc1ccc2[nH]c3c(c2c1)CCCC3)c1ccco1`, the viability in assay [1] is 82% (inactive); in assay [2], 73.1% (inactive); in assay [3] (setting [6]), 66.7%; in assay [3] (setting [7]), 63.1%. For the same molecule, the differential viability (reversal) in assay [3] (H69AR cells + 2 uM doxorubicin) is -3.58% (inactive). In addition, the inhibition was -8.67% (inactive) in assay [4] and -2.73% (inactive) in assay [5].

Take `O=C(CC(SCCO)c1ccc2c(c1)OCO2)c1ccco1` (stereo not drawn): the viability in assay [1] is 77.5% (inactive); in assay [2], 95% (inactive); in assay [3] (setting [6]) it was 59.3%; in assay [3] (setting [7]), 41.5%. Further, the differential viability (reversal) in assay [3] (H69AR cells + 2 uM doxorubicin) is -17.8% (inactive). For the same molecule, the figures for the inhibition in assay [4] and in assay [5] were -7.57% (inactive) and -3.65% (inactive), respectively.

For `OCCN1CCN(CCCN2c3ccccc3Sc3ccc(Cl)cc32)CC1`, the viability in assay [1] was 53% (inactive); in assay [2], 1.56% (active); in assay [3] (setting [6]), 5.27%; in assay [3] (setting [7]) it was 1.41%. Besides, the differential viability (reversal) in assay [3] (H69AR cells + 2 uM doxorubicin) is -3.86% (inactive). Further, the inhibition was -3.38% (inactive) in assay [4] and 47.3% (active) in assay [5].

Consider `CC1CCN(CCc2nc3cc(NS(=O)(=O)c4ccc(F)cc4)ccc3n2C)CC1`, for which the viability in assay [1] is 89% (inactive); in assay [2], 77.6% (inactive); in assay [3] (setting [6]), 55.5%; in assay [3] (setting [7]), 52.4%. In addition, the differential viability (reversal) in assay [3] (H69AR cells + 2 uM doxorubicin) was -3.08% (inactive). For the same molecule, the inhibition was -2.33% (inactive) in assay [4] and 0.97% (inactive) in assay [5].

As for `COc1ccccc1NC(=O)N(Cc1ccco1)Cc1cc2c(C)ccc(C)c2[nH]c1=O`, the viability was 70% (inactive) in assay [1], 71.1% (inactive) in assay [2], 50.9% in assay [3] (setting [6]) and 22.1% in assay [3] (setting [7]). Besides, the differential viability (reversal) in assay [3] (H69AR cells + 2 uM doxorubicin) is -28.8% (inactive). Besides, the results for the inhibition in assay [4] and in assay [5] were -2.88% (inactive) and -2.55% (inactive), respectively.

Turning to `Oc1c(Cl)cc(Cl)cc1Sc1cc(Cl)cc(Cl)c1O`, the viability is 143% (inactive) in assay [1], 1.36% (active) in assay [2], 11% in assay [3] (setting [6]) and 11.4% in assay [3] (setting [7]). In addition, the differential viability (reversal) in assay [3] (H69AR cells + 2 uM doxorubicin) is 0.46% (inactive). In addition, the inhibition in assay [4] was -0.78% (inactive); in assay [5], 100% (active).

Consider `O=C1NC2c3ccccc3C(=O)N2c2c1cnn2-c1ccccc1` (stereo not drawn), for which the viability was 98% (inactive) in assay [1], 80.3% (inactive) in assay [2], 86% in assay [3] (setting [6]) and 50.6% in assay [3] (setting [7]). Moreover, the differential viability (reversal) in assay [3] (H69AR cells + 2 uM doxorubicin) is -35.4% (inactive). Moreover, the inhibition in assay [4] is 0.68% (inactive); in assay [5] it was 0.91% (inactive).

`CCOC(=O)c1c(NC(=O)COC(=O)c2c(C)noc2C)sc2c1CCC2`: the viability in assay [1] was 63% (inactive); in assay [2], 35.6% (inactive); in assay [3] (setting [6]) it was 47%; in assay [3] (setting [7]), 47.8%. Moreover, the differential viability (reversal) in assay [3] (H69AR cells + 2 uM doxorubicin) is 0.845% (inactive). Besides, the inhibition in assay [4] was -8.36% (inactive); in assay [5], -3.87% (inactive).

On to `CCCCc1oc2ccccc2c1C(=O)c1cc(I)c(OCCN(CC)CC)c(I)c1`, for which the viability in assay [1] was 91% (inactive); in assay [2] it was 2.45% (active); in assay [3] (setting [6]) it was 12.4%; in assay [3] (setting [7]), 1.29%. In assay [3] (H69AR cells + 2 uM doxorubicin), the differential viability (reversal) is -11.1% (inactive). In addition, the inhibition in assay [4] and in assay [5] was 100% (active) each time.

For the molecule `CC(=O)[C@H]1CC[C@H]2[C@@H]3CCC4=CC(=O)CC[C@]4(C)[C@H]3CC[C@]12C`, the viability in assay [1] is 93% (inactive); in assay [2] it was 49.4% (inactive); in assay [3] (setting [6]), 50.5%; in assay [3] (setting [7]), 47.2%. The differential viability (reversal) in assay [3] (H69AR cells + 2 uM doxorubicin) was -3.29% (inactive). Also, the inhibition in assay [4] is 5.06% (inactive); in assay [5] it was -1% (inactive).

With `COc1cc2cc(C(c3nnnn3C3CCCC3)N3CCCCCC3)c(=O)[nH]c2cc1OC` (stereo not drawn), the viability in assay [1] is 114% (inactive); in assay [2] it was 92.3% (inactive); in assay [3] (setting [6]) it was 59.7%; in assay [3] (setting [7]) it was 59.1%. In addition, the differential viability (reversal) in assay [3] (H69AR cells + 2 uM doxorubicin) is -0.62% (inactive). For the same molecule, the inhibition was -3.87% (inactive) in assay [4] and -2.91% (inactive) in assay [5].

For the molecule `C=CCSc1nnc2n(CCc3ccccc3)c(=O)c3c4c(sc3n12)COC(C)(C)C4`, the viability in assay [1] is 124% (inactive); in assay [2], 72.5% (inactive); in assay [3] (setting [6]) it was 13.8%; in assay [3] (setting [7]) it was 47%. Further, the differential viability (reversal) in assay [3] (H69AR cells + 2 uM doxorubicin) is 33.1% (inactive). Further, the inhibition in assay [4] is -4.38% (inactive); in assay [5], 1.13% (inactive).

With `Cc1cc(CN2CCN(CCC#N)CC2)c(O)c(C2(C)CCCCC2)c1`, the viability was 106% (inactive) in assay [1], 54.2% (inactive) in assay [2], 77.1% in assay [3] (setting [6]) and 64.9% in assay [3] (setting [7]). In addition, the differential viability (reversal) in assay [3] (H69AR cells + 2 uM doxorubicin) was -12.2% (inactive). The inhibition in assay [4] was 1.1% (inactive); in assay [5] it was 39.4% (active).

On to `COc1ccc(CCn2c(=N)c(C(=O)NCc3ccco3)cc3c(=O)n4ccccc4nc32)cc1`, for which the viability in assay [1] is 73% (inactive); in assay [2], 57.9% (inactive); in assay [3] (setting [6]), 64.5%; in assay [3] (setting [7]), 56.1%. Further, in assay [3] (H69AR cells + 2 uM doxorubicin), the differential viability (reversal) was -8.4% (inactive). Besides, the inhibition in assay [4] is -6.76% (inactive); in assay [5], -8.33% (inactive).

Consider `COC(=O)Nc1nc2ccc(C(=O)c3ccccc3)cc2[nH]1`, for which the viability is 109% (inactive) in assay [1], 44.3% (inactive) in assay [2], 73.4% in assay [3] (setting [6]) and 26.1% in assay [3] (setting [7]). In addition, the differential viability (reversal) in assay [3] (H69AR cells + 2 uM doxorubicin) is -47.3% (inactive). Moreover, the values for the inhibition in assay [4] and in assay [5] were 42.3% (active) and 90.2% (active), respectively.

As usually defined, the viability is a read-out of living cells in per cent, often relative to untreated cells. The inhibition is the relative decrease from the control value, in per cent.
